Measured values reported in PubChem BioAssay AID504859 (Broad Institute, 2011).
Activity calls are given as the source filed them.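 The calls were made as follows: active = tumorsphere count inhibition of at least 15% in the mean or in any single replicate; inactive = the rest.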

The compounds below were run on SUM159 tumorsphere formation, imaging, 9 days (assay: tumorsphere growth blockade in breast cancer cells – imaging, SUM159, single point, dry powder, set 2, orthogonal assay for breast cancer stem cell project, confirmation (AID 504859)). Conditions: at 20 µM; stronger effect = higher value.
Procedure, shortened: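 Assay system: SUM159 breast cancer cells forming tumorspheres; Buffer or medium: 5% FBS medium plus 0.5% methylcellulose; Timing: culture at 37 °C, 5% CO2; Measured by: 2x transmitted-light imaging, 9 sites; Plate: Low-attachment wells.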

SMILES | inhibition
Cc1csc(NC(=O)c2ccc(COc3ccccc3F)o2)n1 | 1.67% (inactive)
O=C(NC1CCCC1)c1ccc(COc2ccccc2)o1 | 11% (inactive)
CC(C)c1ccc(/C=C/C(=O)NC2=NCCS2)cc1 | 15.4%
Cc1csc(NC(=O)c2ccc(COc3ccccc3)o2)n1 | 19.1%
Cc1csc(NC(=O)c2ccc(COc3cccc(Cl)c3)o2)n1 | 5.07% (inactive)
COc1ccc(/C=C/C(=O)NC2=NCCS2)c(OC)c1 | 3.49% (inactive)
Cc1ccc(/C=C/C(=O)NC2=NCCS2)cc1 | -19.9% (inactive)
CCc1ccc(/C=C/C(=O)NC2=NCCS2)cc1 | 0.128% (inactive)
Cc1csc(NC(=O)c2ccc(COc3cccc(OC(F)(F)F)c3)o2)n1 | -1.1% (inactive)
O=C(/C=C/c1ccc(-c2ccccc2)cc1)NC1=NCCS1 | 20.5%
O=C(/C=C/c1ccc(Cl)c(Cl)c1)NC1=NCCS1 | 2.48% (inactive)
